# Source: PubChem BioAssay
# An excerpt weighted towards active compounds, which were near 2.3% of everything screened.
# TRPC6 act = activates the mouse TRPC6 cation channel | Q61143 | HEK293-TRPC6 membrane potential dye fluorescence; hits give high values | B-score at 10 µM | actives 0.13% (n = 310,000) | AID 2550;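 active = B-score of the integrated fluorescence ratio above library mean plus 3 SD, and starting fluorescence ratio within library mean plus 5 SD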;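 also: higher score means more depolarization so channel activation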
# TRPC4 PAM = allosteric potentiators of mouse TRPC4 channel | Q9QUQ5 | actives 0.42% (n = 310,000) | HEK293 TRPC4beta/mu-opioid, DAMGO EC20, Fluo-4 Ca2+ flux; hits give high values | B-score at 10 µM;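 active = B-score of calcium response area above 5 SD of library B-scores, with initial fluorescence ratio within 5 SD of library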;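 also: B-score of integrated fluorescence ratio over time as area under calcium response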
# Target sequence (Q9QUQ5 whole entry, looked up): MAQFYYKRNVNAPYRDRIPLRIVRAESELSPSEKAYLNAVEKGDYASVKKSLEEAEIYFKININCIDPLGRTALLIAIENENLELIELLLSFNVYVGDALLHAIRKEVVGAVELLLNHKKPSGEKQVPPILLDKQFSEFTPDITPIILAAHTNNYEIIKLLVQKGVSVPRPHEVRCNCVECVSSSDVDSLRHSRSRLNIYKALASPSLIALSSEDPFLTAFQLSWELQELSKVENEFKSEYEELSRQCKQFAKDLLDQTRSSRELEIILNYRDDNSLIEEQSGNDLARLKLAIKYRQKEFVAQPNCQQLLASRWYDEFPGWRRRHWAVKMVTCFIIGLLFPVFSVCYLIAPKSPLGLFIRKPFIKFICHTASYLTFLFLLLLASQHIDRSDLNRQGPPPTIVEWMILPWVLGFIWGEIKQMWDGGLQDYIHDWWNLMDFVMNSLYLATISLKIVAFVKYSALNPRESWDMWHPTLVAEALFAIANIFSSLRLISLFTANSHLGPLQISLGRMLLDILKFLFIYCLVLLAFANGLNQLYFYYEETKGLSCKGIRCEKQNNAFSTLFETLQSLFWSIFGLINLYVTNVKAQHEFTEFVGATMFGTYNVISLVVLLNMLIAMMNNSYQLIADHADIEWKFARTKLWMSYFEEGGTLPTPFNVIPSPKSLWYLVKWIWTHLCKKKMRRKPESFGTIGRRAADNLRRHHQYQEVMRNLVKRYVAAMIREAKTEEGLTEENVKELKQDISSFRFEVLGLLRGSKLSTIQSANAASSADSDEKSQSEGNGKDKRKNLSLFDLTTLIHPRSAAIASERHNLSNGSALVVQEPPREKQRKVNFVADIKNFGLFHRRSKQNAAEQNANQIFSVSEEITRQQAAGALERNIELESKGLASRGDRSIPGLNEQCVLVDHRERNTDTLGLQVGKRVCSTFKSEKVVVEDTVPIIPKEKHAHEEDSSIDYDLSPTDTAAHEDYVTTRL
# TRPC4 block = TRPC4 (mouse) channel inhibition; HEK293 TRPC4beta/mu-opioid, DAMGO-evoked Fluo4 calcium flux; hits give low values; Q9QUQ5; B-score at 10 µM; actives 0.39% (n = 300,000);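 active = B-score over 3 SD under the library average, no early fluorescence shift, positive overall ratio signal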
#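 Assay system: HEK293 cells with stable TRPC4beta plus mu-opioid receptor expression. Dosing: single dose. Measured by: Fluo4 Ca2+ flux fluorescence. Also added: DAMGO in two steps, submaximal then maximal. Read-out: B score from integrated Fluo4 fluorescence ratio.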
# TRPC4 act = opens the mouse TRPC4 cation channel; HEK293 TRPC4beta/mu-opioid, Fluo4 calcium fluorescence; hits give high values; actives 0.49% (n = 310,000); B-score at 10 µM;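 active = B-score above 5 SD of library B-scores, and initial fluorescence ratio not above library mean plus 5 SD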;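 also: positive B-score marks a calcium rise read as TRPC4 activation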
#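 Assay system: HEK293 stable line with TRPC4beta plus mu-opioid receptor; schedule: 45 min room-temperature Fluo4 loading, 110 s read; technique: kinetic Fluo4 calcium fluorescence; evaluation: integrated baseline-normalised fluorescence ratio, converted to per-well B score; controls: buffer (low) and maximal DAMGO (high)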
# TRPC6 inh = mouse TRPC6 channel inhibition; B-score at 10 µM; Q61143; actives 1.1% (n = 310,000); HEK293-TRPC6, membrane potential dye, ACh-evoked depolarization; hits give low values;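 active = B-score under library mean minus 3 SD, initial fluorescence not abnormally high, positive integrated signal ratio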;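 also: B-score derived from integrated fluorescence ratio over the kinetic read; more negative B-score means stronger inhibition of depolarization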
# TRPC4 spec 2 = second selectivity test of TRPC6 inhibitors: effect on mouse TRPC4; inhibition, % at 10 µM; shares compounds with TRPC6 inh; actives 42% (n = 920); HEK293 TRPC4/MOR, membrane potential dye fluorescence; channel activated by saturating DAMGO dose; AID 2776;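 active = compounds whose fluorescence signal differed from control wells by over 3 SD, either direction, in both duplicate plates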
# TRPC4 spec = mouse TRPC4 off-target activity of TRPC6 inhibitors; HEK293 TRPC4/mu-opioid, membrane potential fluorescence; activity change, negative = inhibition, % at 10 µM; shares compounds with TRPC6 inh; actives 61% (n = 920);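 active = rise or fall in signal beyond 3 SD of buffer-only wells in both replicate plates, either sign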;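 also: integrated kinetic ratio of fluorescence range over baseline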
# HEK293 MPD ctr 2-1 = second check of TRPC6 inhibitor effects in parental HEK293 cells; shares compounds with TRPC6 inh; parental HEK293 membrane potential dye fluorescence; maximal acetylcholine challenge after compound addition; signal change vs control, % at 10 µM; actives 31% (n = 920); AID 2779;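 active = membrane potential signal moving either way by over 3 SD of the maximum-effect control, in both duplicate plates, meaning non-specific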
# HEK293 MPD ctr-1 = counter-screen for TRPC6 inhibitors: effect in parental HEK293 cells; AID 2780; actives 60% (n = 920); shares compounds with TRPC6 inh; membrane potential signal change, % at 10 µM; parental HEK293 membrane potential dye fluorescence;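 active = membrane potential signal shifting up or down by more than 3 SD of buffer-only wells, on both duplicate plates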
# HEK293 MPD ctr-2 = counter-screen for TRPC6 modulators: effect in parental HEK293 cells; membrane potential signal change, % at 10 µM; membrane potential dye fluorescence; actives 51% (n = 2,400); shares compounds with TRPC6 inh;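 active = membrane potential signal moves up or down beyond 5 SD from buffer-only wells, on both duplicate plates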
# HEK293 MPD ctr 2-2 = second counter-screen for TRPC6 modulators: effect in parental HEK293 cells; AID 488926; membrane potential dye fluorescence; after compound, maximal acetylcholine stimulation; inhibition, % at 10 µM; shares compounds with TRPC6 inh; actives 14% (n = 2,400);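 active = membrane potential signal drops by more than 5 SD from the mean control signal, in both duplicate plates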;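 also: plate controls were acetylcholine ECmax control wells for no effect and buffer only wells for full effect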
# TRPC4 ctr mod = tests whether TRPC6 modulators also affect mouse TRPC4; shares compounds with TRPC6 inh; AID 488927; HEK293 TRPC4/mu-opioid, membrane potential fluorescence; percent change from control (negative = decrease, positive = increase), % at 10 µM; actives 69% (n = 2,400);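 active = membrane potential signal moved up or down beyond 5 SD of buffer control wells, in both duplicate plates, actives on both sides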;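 also: plate controls were assay buffer wells for no effect and DAMGO maximal-effect wells for full effect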
# TRPC4 ctr inh 2 = second check of whether TRPC6 modulators also affect mouse TRPC4; AID 488928; HEK293 TRPC4/mu-opioid, membrane potential dye fluorescence; stimulated with maximal-effect DAMGO; inhibition, % at 10 µM; shares compounds with TRPC6 inh; actives 55% (n = 2,400);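 active = drop in membrane potential signal beyond 5 SD of the control wells in both duplicate plates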;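 also: TRPC4 counter screen for TRPC6 hits run under conditions tuned for TRPC6 not TRPC4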
# TRPC6 block conf = confirmation of mouse TRPC6 inhibitors | shares compounds with TRPC6 inh | HEK293-TRPC6, membrane potential dye, ACh-evoked depolarization | inhibition, % at 10 µM | actives 43% (n = 3,300);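 active = fluorescence ratio falls more than 5 SD below the full-stimulation control mean, in both duplicate runs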;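 also: integrated fluorescence ratio of peak minus minimum over baseline after agonist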
# TRPC6 act conf = mouse TRPC6 activator confirmation; shares compounds with TRPC6 inh; HEK293-TRPC6 membrane potential dye fluorescence, FDSS; activation, % at 10 µM; actives 11% (n = 2,800);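 active = ratio signal rise beyond 5 SD above unstimulated control wells' mean, seen in both duplicate runs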;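 also: plate controls were buffer EC0 wells for no effect and acetylcholine ECmax response for full effect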
# * hit, by the source's call; i = inactive; nt = no result given.
SMILES,TRPC6 act,TRPC4 PAM,TRPC4 block,TRPC4 act,TRPC6 inh,HEK293 MPD ctr-2,HEK293 MPD ctr 2-2,TRPC4 ctr mod,TRPC4 ctr inh 2,TRPC6 block conf,TRPC6 act conf,others
COc1cccc(N2CCc3c(C)nc4ccc(Cl)cc4c32)c1,i,i,i,i,-6.2*,i,58%*,i,88%*,62%*,i,
COc1ccc(N(C)C(=O)CN(C)S(=O)(=O)c2ccc3c(c2)c(=O)n(C)c(=O)n3C)c(OC)c1,i,i,i,i,i,nt,nt,nt,nt,nt,nt,
Nc1nnnn1/N=C/c1ccc(F)cc1,i,i,i,i,i,nt,nt,nt,nt,nt,nt,
Cc1ccc(O)c(Sc2cc(C)ccc2O)c1,i,i,-6*,i,-8.4*,nt,nt,nt,nt,71%*,i,TRPC4 spec 2=i;TRPC4 spec=-13%*;HEK293 MPD ctr 2-1=i;HEK293 MPD ctr-1=-141%*
CCOC(=O)CSc1nc2sc3c(c2c(=O)n1C1CCCCC1)CCN(C)C3,i,i,i,i,-5.6*,i,i,8.0%*,46%*,i,i,
Cc1cc(/C=C2\NC(=S)N(C)C2=O)ccc1N1CCCC1,34*,i,i,49*,i,i,i,132%*,i,i,33%*,
Cn1ccnc1C1CCCCN1Cc1nc(Cc2cccc(C(F)(F)F)c2)no1 (configuration not stated),i,i,i,i,-5.3*,136%*,i,32%*,27%*,i,nt,
Nc1cc(=O)[nH]c(SCC(=O)Nc2ccc(Oc3ccccc3)cc2)n1,i,i,i,i,i,nt,nt,nt,nt,nt,nt,
CCN(CC)c1ccc(CN2CCC(C(=O)NCc3ccc(C)cc3)CC2)cc1,i,i,i,i,-5.1*,i,i,i,77%*,58%*,i,
Cc1ccc(-n2cc(CN3CCC(CO)(Cc4ccccc4)CC3)cn2)cc1,i,i,i,i,i,nt,nt,nt,nt,nt,nt,
CC1(C)CC(=O)C2=C(C1)NC1=C(C(=O)c3ccccc31)C2c1cc([N+](=O)[O-])ccc1O (configuration not stated),i,i,i,i,-5.4*,i,i,-13%*,66%*,42%*,i,
CCn1c(=N)n(CC(O)c2ccccc2)c2ccccc21 (configuration not stated),i,i,i,i,i,nt,nt,nt,nt,nt,nt,
O=C(C1CCCN(Cc2cccc(Cl)c2)C1)N1CCCCC1 (configuration not stated),i,i,i,i,i,nt,nt,nt,nt,nt,nt,
CC1Sc2ccc(S(=O)(=O)CCC(=O)NCc3ccc(Cl)cc3)cc2NC1=O (configuration not stated),i,i,i,i,i,nt,nt,nt,nt,nt,nt,
COc1ccc(Nc2nnc(-c3ccc(C(=O)NCCO)cc3)c3ccccc23)cc1,i,i,i,i,i,nt,nt,nt,nt,nt,nt,
Cc1ccc(S(=O)(=O)n2ccc3c2CCCC3=O)cc1,i,i,i,i,-5.1*,334%*,166%*,76%*,48%*,88%*,nt,
CCOc1[nH]n(-c2ccccc2)c(=O)c1C=Nc1ccc(F)cc1F,i,i,i,i,i,nt,nt,nt,nt,nt,nt,
Nc1ccc(N=Nc2ccccc2O)c(N)c1,i,i,i,i,-6.5*,-174%*,i,28%*,98%*,i,i,
COc1ccc(Cl)cc1NC(=O)CCN1CCN(c2ccccc2C)CC1,i,i,i,i,i,nt,nt,nt,nt,nt,nt,
CN(C)CCCn1c(SCC(=O)Nc2sc3c(c2C#N)CCCC3)nnc1-c1ccncc1,16*,i,i,i,i,187%*,i,28%*,i,i,76%*,
CNC(=S)N1CCN(CCNC2=CC(=O)CC(C)(C)C2)CC1,i,i,i,i,i,nt,nt,nt,nt,nt,nt,
COc1ccccc1CN1CC(C(=O)N(C)Cc2ccc(C)o2)CCC1=O (configuration not stated),i,i,i,i,i,nt,nt,nt,nt,nt,nt,
COc1ccc(CNC(=O)COC(=O)C2CCN(S(=O)(=O)c3ccccc3C(F)(F)F)CC2)cc1,i,i,i,i,i,nt,nt,nt,nt,nt,nt,
O=C(Nc1ccc(N2CCCC2)c(Cl)c1)c1ccc([N+](=O)[O-])cc1,i,i,i,i,i,nt,nt,nt,nt,nt,nt,
COCCNc1nc(-c2cc(C(=O)Nc3ccccc3)on2)cc(C(C)C)n1,i,i,i,i,i,nt,nt,nt,nt,nt,nt,
CCOC(=O)c1cn(C2CC2)c2c(F)c(NCCCN(C)C)c(F)cc2c1=O,i,i,i,i,-7.4*,nt,nt,nt,nt,67%*,i,TRPC4 spec 2=i;TRPC4 spec=-23%*;HEK293 MPD ctr 2-1=0.0%*;HEK293 MPD ctr-1=-436%*
O=c1[nH]c(=S)[nH]c2c1C(c1ccc(Br)cc1)c1c([nH]c(=S)[nH]c1=O)O2,i,i,i,i,i,nt,nt,nt,nt,nt,nt,
CN(C)CCc1cc2c(c3c1ccc1ccccc13)OCO2,i,i,i,i,-5.2*,i,i,-10%*,47%*,i,i,
O=C(CCCOc1ccc(Cl)cc1Cl)N1CCN(c2ccccn2)CC1,i,i,i,i,-9.3*,nt,nt,nt,nt,i,nt,TRPC4 spec 2=i;TRPC4 spec=0.1%*;HEK293 MPD ctr 2-1=i;HEK293 MPD ctr-1=1.5%*
CC1CCCN(C(=O)COc2ccc(-c3ccccc3)cc2)C1 (configuration not stated),i,i,i,i,-6*,i,i,10%*,i,i,nt,
